Shown are actives, neighbours in structure and some others; about 2.1% of the full set was active somewhere.
CDK5 p35 inh: inhibitors of human CDK5/p35 kinase; hit rate 0.01% among 330,000; Q00535+Q15078; inhibition, % at 10 µM; Recombinant CDK5/p35, ADP-Glo luminescence, 60 min; AID 488839;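 active means highest replicate inhibition of at least 50% and at least 75% of replicates reaching 50%; inconclusive means only one of the two criteria met; inactive means both criteria failed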
Target sequence (Q00535 whole entry, looked up): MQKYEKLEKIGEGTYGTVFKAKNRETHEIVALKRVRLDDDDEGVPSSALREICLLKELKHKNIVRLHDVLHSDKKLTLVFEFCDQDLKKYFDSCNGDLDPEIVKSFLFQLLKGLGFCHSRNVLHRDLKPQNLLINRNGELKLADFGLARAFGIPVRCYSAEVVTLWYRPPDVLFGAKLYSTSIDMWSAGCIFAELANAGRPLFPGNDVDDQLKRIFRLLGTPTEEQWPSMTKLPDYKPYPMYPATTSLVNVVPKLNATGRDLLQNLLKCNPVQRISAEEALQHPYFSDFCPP
Target sequence (Q15078 whole entry, looked up): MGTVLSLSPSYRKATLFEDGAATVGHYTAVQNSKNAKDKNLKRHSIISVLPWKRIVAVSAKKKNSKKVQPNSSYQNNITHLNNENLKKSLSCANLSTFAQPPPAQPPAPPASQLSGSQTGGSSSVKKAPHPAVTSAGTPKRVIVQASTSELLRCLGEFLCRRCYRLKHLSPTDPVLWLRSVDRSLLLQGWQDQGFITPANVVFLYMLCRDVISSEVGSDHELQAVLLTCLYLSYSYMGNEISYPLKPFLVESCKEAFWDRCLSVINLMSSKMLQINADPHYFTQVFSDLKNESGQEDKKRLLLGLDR
dFosB act: mouse delta FosB homodimer activation. P13346. purified delta FosB, TAMRA-CDK5 oligo fluorescence polarization; percent of positive-control signal above neutral wells. AID 493131. hit rate 0.99% among 340,000. activation, % at 25 µM;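 active means mean activation above about 17%, with every replicate also reaching it, limit read from the data, passing the limit was not always enough; inconclusive means only one of the two conditions met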
SR-BI uptake up: enhances SR-BI lipid uptake from DiI-HDL. hit rate 0.096% among 320,000. activation, % at 12.5 µM. CHO ldlA[mSR-BI] cells, DiI-HDL uptake fluorescence, 3 h; 100 = double the neutral-control signal;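 active means mean replicate activation of at least 60% and every replicate at or above 60%; inconclusive means mean or all-replicate condition met, but not both; inactive means mean below 60% and not all replicates reaching 60%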
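System: LDL receptor-deficient CHO ldlA cells overexpressing murine SR-BI | Timing: 3 h uptake period with compound, 37 °C | Medium: HEPES-buffered (25 mM, pH 7.4) F12 plus 0.5% BSA | Dosing: Single-point compound dose | Signal: Bottom-read fluorescence, 550/595 nm | Read-out: Retained DiI signal reflecting DiI-HDL uptake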
PKA-R1A activ: PKA-R1A complex activation | P00514+P68181 | PKA-R1A dissociation, Cy5-IP20 fluorescence polarization; scaled: DMSO 0%, 113 µM cGMP 100% | activation, % at 11.4 µM | hit rate 0.083% among 340,000;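 active means percent activation above the mean of all tested compounds plus 3 SD, cut at about 19% in these data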;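 further: higher means more PKAc released from R1A so a rise in polarization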
PKA-R2B act: activates the human PKA-R2B holoenzyme complex; P22694+P31323; hit rate 0.079% among 340,000; AID 504700; activation, % at 11.4 µM; PKA-R2B holoenzyme dissociation, Cy5-IP20 fluorescence polarization; R2B truncated from residue 108, S112A mutant; 0% DMSO only, 100% 113 µM cGMP;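 active means activation above a cutoff set at the mean over all compounds plus 3 SD, cut at about 18% in these data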;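 further: higher means more holoenzyme dissociation and a rise in polarization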
SR-BI HDL uptake: mouse SR-BI HDL lipid transfer inhibition. Q61009. ldlA[mSR-BI] CHO cells, DiI-HDL uptake fluorescence, 3 h. inhibition, % at 12.5 µM. hit rate 0.96% among 320,000. AID 488896;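 active means mean replicate inhibition of at least 70% and a set share of replicates each scoring 70 or more; inconclusive means meets just one of the two criteria; inactive means fails both criteria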
DiI quencher: DiI fluorescence quenching in cell-free counter-screen. shares compounds with SR-BI HDL uptake. cell-free DiI-HDL fluorescence quenching, 30 min. AC50, µM (titrated, usually from 35 µM). hit rate 20% among 470. AID 540326;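 active means quenching, a falling signal, with AC50 below a set limit tied to the top valid dose, actives reach about 32 µM in these data; inconclusive means no clear call, values can overlap the other calls; inactive means rising signal, and the rest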
Of the large screens only hits and unclear results are named; the others gave an inactive call (follow-up assays come after a bar, where shown).

CCc1cc2c(=O)c(-c3ccc4c(c3)OCCO4)coc2cc1OS(C)(=O)=O	SR-BI HDL uptake 74.6 | DiI quencher inactive
CC(C)=CCc1c2c(c3occ(-c4ccc(O)c(O)c4)c(=O)c3c1O)C=CC(C)(C)O2	SR-BI HDL uptake 130.9 | DiI quencher 0.809µM
O=C(Nc1ccc(NC(=O)c2ccco2)c(Cl)c1)c1ccccc1	none
COc1cccc(NC(=O)CSc2nc3ncc(Br)cc3[nH]2)c1	dFosB act inconclusive
CC(CCc1ccccc1)NC(=O)C1CCN(C(=O)c2sccc2-n2cccc2)CC1 (configuration not stated)	SR-BI HDL uptake 87.7 | DiI quencher inactive
CNC(=O)c1ccc(OC2CSC2)cc1	none
COc1ccc(-c2nnc(SCC(=O)Nc3ncc(C(F)(F)F)cc3Cl)n2CC(C)C)cc1	none | DiI quencher inactive
Oc1csc(Cc2nc(-c3ccc4ccccc4c3)cs2)n1	SR-BI HDL uptake inconclusive | DiI quencher 16.1µM
CCCCc1ccc(S(=O)(=O)NCCCN2CCCC2=O)cc1	none
COc1cc(/C=C/C(=O)OCC(=O)c2ccc[nH]2)cc(OC)c1OC	SR-BI HDL uptake inconclusive | DiI quencher inactive
CCC(C)Sc1ccc(-c2nc3cnccn3c2NC2CCCCC2)cc1 (configuration not stated)	none
CC(=O)Nc1ccc(S(=O)(=O)Nc2cc(C)c(-n3nc4ccccc4n3)cc2O)cc1	SR-BI HDL uptake 93 | DiI quencher 9.6µM
COC(=O)[C@]1(CC(C)C)N[C@H](c2ccc(-c3cccc(Cl)c3)cc2)[C@@H]2C(=O)N(C)C(=O)[C@@H]21	SR-BI HDL uptake 74.4 | DiI quencher inactive
O=C1CCC(C(=O)N2CCN(c3ccccc3)CC2)CN1CC1CCCCC1 (configuration not stated)	none
CSc1nccc(-c2sc(SC)c(C#N)c2-c2ccccc2)n1	SR-BI HDL uptake 84.2 | DiI quencher inactive
COc1ccc2sc(-c3ccc(N(C)C)cc3)c(C#Cc3cncn3C)c2c1	SR-BI HDL uptake 77 | DiI quencher 2.2µM
C=CCN(CC=C)C(=O)COn1nnc2ccc(S(=O)(=O)N3CCOCC3)cc21	none | DiI quencher inactive
COc1cc(NC(=O)c2ccco2)c(OC)cc1NC(=O)Nc1ccc(Cl)cc1	SR-BI HDL uptake 100.0 | DiI quencher 5.08µM
Cc1ccc(C(=O)N/N=C\c2cccc(OC(=O)c3cccc(F)c3)c2)cn1	none (no result: SR-BI uptake up, SR-BI HDL uptake)
CCC(C)C1/C=C\CC(NC(=O)OCC2c3ccccc3-c3ccccc32)CC(=O)N1Cc1ccccc1 (configuration not stated)	SR-BI HDL uptake 75 | DiI quencher inactive
CCOC(=O)C(Cc1c[nH]c2ccccc12)NC(=O)c1ccccc1Br (configuration not stated)	none
COc1cccc(-c2csc(N3CCN(C(=O)NC45CC6CC(CC(C6)C4)C5)CC3)n2)c1	none | DiI quencher inactive
COc1ccc(S(=O)(=O)N(C)[C@H]2C[C@H]3c4cc(Oc5ccccc5C)ccc4CCN3C(=O)[C@H]2[C@H](C)O)cc1	none (no result: CDK5 p35 inh, dFosB act, SR-BI uptake up, SR-BI HDL uptake)
C[C@@H]1COC(=O)[C@H](NC(=O)OCC2c3ccccc3-c3ccccc32)C/C=C\C[C@@H](CC(=O)N[C@@H](CO)Cc2ccccc2)C(=O)N1	SR-BI HDL uptake 84 | DiI quencher inactive
CCOC(=O)C1CCN(C(=O)Cn2nc(C)n3nc(-c4ccc(OC)cc4)cc3c2=O)CC1	none | DiI quencher inactive
CN(Cc1ccccc1)c1ccc(S(=O)(=O)N2CCC(C(=O)O)CC2)cc1[N+](=O)[O-]	none
O=C(c1ccc(Cl)cc1)N1CCC2CC1c1cc(-c3ccccc3)ccc12 (configuration not stated)	none
CCOC(=O)CCCCC1C(CCCC(=O)OCC)C=NN1C (configuration not stated)	none
CCOC(=O)C1=CN(c2cccc(F)c2)C=C(C(=O)OCC)C1c1cc(OC)c(O)c([N+](=O)[O-])c1	none | DiI quencher 7.72µM
COc1ccc(-c2nc(-c3ccc4c(c3)OCO4)[nH]c2-c2ccc(OC)cc2)cc1	SR-BI HDL uptake 105 | DiI quencher 2.7µM
CC(C)c1nnc(NC(=O)CCC(=O)N2CCN(C3c4ccccc4-c4ccccc43)CC2)s1	SR-BI HDL uptake inconclusive | DiI quencher inactive
CCOc1ccc(N(CC(=O)NCc2ccccc2C)S(C)(=O)=O)cc1	none
COc1ccc(NS(=O)(=O)c2ccc(C)c(NC(=O)CNC(=O)c3ccco3)c2)cc1	none
COc1cccc(C(=O)NC(=S)Nc2ccccc2N2CCCCC2)c1	none
COc1ccc(OC)c(Nc2ccc(Nc3cc(OC)ccc3OC)nn2)c1	SR-BI HDL uptake 86 | DiI quencher 5.1µM
C[C@]12c3[nH]c4ccc(Cl)cc4c3CCN1C(=O)[C@@H](CC(=O)NCCC1=CCCCC1)C[C@@H]2C(=O)N1CCOCC1	none
COc1ccc(N2CCN(C(=O)c3cc(=O)[nH]c4ccccc34)CC2)cc1	none | DiI quencher inactive
N#Cc1ccc(C(=O)N2CCC3CC2c2cc(-c4ccccc4)ccc23)cc1 (configuration not stated)	none | DiI quencher inactive
Cc1nc2ccc(NC(=O)c3ccc([N+](=O)[O-])cc3[N+](=O)[O-])cc2s1	none
Cc1ccc(S(=O)(=O)N(C)C[C@@H]2OCc3cnnn3CCCC(=O)N([C@H](C)CO)C[C@H]2C)cc1	none (no result: CDK5 p35 inh, dFosB act, SR-BI uptake up, SR-BI HDL uptake)
N#Cc1ccc(CN2CCN(C(=O)c3ccc(S(=O)(=O)NCc4ccco4)cc3)CC2)cc1	SR-BI HDL uptake inconclusive | DiI quencher inactive
CC1Cc2ccccc2N1CC(=O)Nc1ccc(N2CCOCC2)cc1 (configuration not stated)	SR-BI HDL uptake 83.1 | DiI quencher inactive
O=C1CCC[C@@H]2[C@@H](Cc3ccccc3)[C@H](N3CCN(c4ccccc4)CC3)C[C@@H]3CCN1[C@@H]32	none
O=C(Nc1ccc(N2CCN(C(=O)c3ccccc3)CC2)c(Cl)c1)c1ccco1	none
CC(=O)Nc1nc(-c2ccccc2)nc(-c2ccccc2OC(C)=O)n1	SR-BI HDL uptake inconclusive | DiI quencher inactive
CC(C)[C@H](N)c1cn([C@@H](CC(N)=O)C(=O)N2CCNCC2)nn1	none
COc1cccc(CNC(=O)c2ccccc2SCC(=O)N2CCCC2)c1	none
O=C(c1cccc(Cl)c1)N1CCC2CC1c1cc(-c3ccccc3)ccc12 (configuration not stated)	none | DiI quencher inactive
Nc1ccccc1C(=O)Nc1cccc(C(=O)O)c1	none

Bioassay records from PubChem.
